Results as given in ChEMBL document CHEMBL1142957, “Total structure and inhibition of tumor cell proliferation of laxaphycins” (J Med Chem, 2007).

Assays:
[1] = Cytotoxicity against teniposide-resistant CEM/VM1 cells after 72 hrs; assay type: cell-based; conditions: Homo sapiens, CEM-VM1, 72 h
In short: (§1)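 Leukemic lymphoblasts (parent CCRF-CEM, Pgp-overexpressing CEM/VLB100, topo II-altered CEM/VM-1) grown in RPMI 1640 with 10% FCS and antibiotics, 37 °C, 5% CO2. Serial dilutions in medium added to 2 × 10⁵ cells/mL for 3 days, medium not renewed. Survivors counted on a Coulter counter. Triplicate, averaged.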

[2] = system: CCRF-CEM; test: Cytotoxicity against drug-sensitive CCRF-CEM cells after 72 hrs; assay type: cell-based; conditions: Homo sapiens; in short: as §1
[3] = system: CCRF-CEM; test: Ratio of IC50 for vinblastine-resistant CEM/VLB100 cells over IC50 for drug-sensitive CCRF-CEM cells; assay type: functional, Homo sapiens
[4] = Cytotoxicity against vinblastine-resistant CEM/VLB100 cells after 72 hrs; assay type: cell-based; conditions: Homo sapiens, CEM/VLB100, 72 h; in short: as §1
[5] = system: CCRF-CEM; test: Ratio of IC50 for teniposide-resistant CEM/VM1 cells over IC50 for drug-sensitive CCRF-CEM cells; assay type: functional, Homo sapiens

Row | SMILES | IC50 [1] | IC50 [2] | Ratio IC50 [3] | IC50 [4] | Ratio IC50 [5]
1 | CCCCCCC[C@@H]1CC(=O)N[C@@H](C(C)C)C(=O)N[C@@H]([C@@H](O)C(C)C)C(=O)N[C@@H](C)C(=O)N[C@H]([C@@H](O)C(C)C)C(=O)N[C@@H](CCC(N)=O)C(=O)N(C)[C@@H]([C@@H](C)CC)C(=O)N[C@H]([C@@H](O)C(N)=O)C(=O)N[C@@H]([C@@H](C)O)C(=O)N2C[C@H](O)C[C@H]2C(=O)N[C@H](CC(C)C)C(=O)N[C@@H]([C@@H](C)O)C(=O)N1 [LAXAPHYCIN B3] | 1450 nM | 1500 nM | 0.9 | 1350 nM | 1
2 | COc1cccc2c1C(=O)c1c(O)c3c(c(O)c1C2=O)C[C@@](O)(C(=O)CO)C[C@@H]3O[C@H]1C[C@H](N)[C@H](O)[C@H](C)O1 [DOXORUBICIN] | 550 nM | 60 nM | 62 | 3710 nM | 9
3 | CC[C@]1(O)C[C@@H]2CN(CCc3c([nH]c4ccccc34)[C@@](C(=O)OC)(c3cc4c(cc3OC)N(C)[C@H]3[C@@](O)(C(=O)OC)[C@H](OC(C)=O)[C@]5(CC)C=CCN6CC[C@]43[C@@H]65)C2)C1 [VINBLASTINE] | 8 nM | 4 nM | 89 | 356 nM | 2
